Laboratory results as given in ChEMBL document CHEMBL4118256, “Second Generation of Mannich Base-Type Derivatives with in Vivo Activity against Trypanosoma cruzi” (J Med Chem, 2018).

What was measured:
Trypanosoma cruzi [1] = test: (§1) Antitrypanosomal activity against Trypanosoma cruzi MHOM/Pe/2011/Arequipa DTU 5 trypamastigotes infected in Balb/c mouse assessed as reduction in parasitaemia reactivation in adipose tissue at 100 mg/kg, po pretreated once daily for 5 consecutive days starting from day 10 post infection followed by cyclophosphamide-induced immunosuppression on day 100 post infection every 4 days for a maximum of 3 doses measured on day 127 post infection by PCR method; type: functional; design: scale not given: the % may be the effect or the level left; conditions: pooled result: one value given for 9 cell lines, strains, targets or settings
Summary of the method: (§2)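 Necropsy on day 127 pi after oral treatment and cyclophosphamide immunosuppression. Tissue DNA was amplified by PCR targeting the ~300 bp T. cruzi SOD gene, 200 nM each primer, 30 cycles with 55.5 °C annealing. Products run on 2 % agarose; positive organs counted out of six mice.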

Trypanosoma cruzi [2] = test: Antitrypanosomal activity against Trypanosoma cruzi MHOM/Pe/2011/Arequipa DTU 5 trypamastigotes infected in Balb/c mouse assessed as parasitaemia reactivation at 100 mg/kg, po pretreated once daily for 5 consecutive days starting from day 10 post infection followed by cyclophosphamide-induced immunosuppression on day 100 post infection every 4 days for a maximum of 3 doses measured up to 1 week post immunosuppression by Neubauer chamber method; type: functional
Mus musculus [3] = test: (§3) Cardiotoxicity in Balb/c mouse infected with Trypanosoma cruzi MHOM/Pe/2011/Arequipa DTU 5 trypamastigotes assessed as decrease in serum LDH level at […], po once daily for 5 consecutive days starting from day 10 post infection measured on day 16 post infection by biochemical analysis relative to control; type: toxicity, organism-based; design: scale not given: the % may be the effect or the level left; conditions: in vivo
Summary of the method: (§4)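 Serum clinical chemistry in Arequipa-infected female BALB/c mice. Oral 20 mg·kg-1 per day for 5 days, started day 10 or day 75 pi. Samples taken at day 16 pi or day 81 pi, and on necropsy day. Markers: CK-MB and LDH (U/L), AST, ALT and alkaline phosphatase (U/L), total bilirubin. Results scored relative to infected untreated controls; uninfected reference n = 15.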

Trypanosoma cruzi [4] = test: as §1, with “from day 75 post infection” for “from day 10 post infection”; type: functional; design: scale not given: the % may be the effect or the level left; summary of the method: as §2
Trypanosoma cruzi [5] = test: as §1, with “reactivation in lung tissue at” for “reactivation in adipose tissue at”, “from day 75 post infection” for “from day 10 post infection”; type: functional; design: scale not given: the % may be the effect or the level left; summary of the method: as §2
Mus musculus [6] = test: (§5) Nephrotoxicity in Balb/c mouse infected with Trypanosoma cruzi MHOM/Pe/2011/Arequipa DTU 5 trypamastigotes assessed as increase in uric acid level in serum at 100 mg/kg, po once daily for 5 consecutive days starting from day 75 post infection measured on day 81 post infection by biochemical analysis relative to control; type: toxicity, organism-based; conditions: in vivo
Mus musculus [7] = test: as §5, with “urea” for “uric acid”, “10” for “75”, “16” for “81”; type: toxicity, organism-based; conditions: in vivo
Mus musculus [8] = test: Toxicity in Balb/c mouse assessed as death at 20 mg/kg, po once daily for 5 consecutive days starting from day 10 post infection; type: organism-based; conditions: in vivo
Summary of the method: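 Female BALB/c mice (8-10 weeks, 20-25 g), groups of six, infected i.p. with 5 x 10^5 Arequipa bloodstream trypomastigotes. Dosing was oral, 20 mg·kg-1 per day for 5 days, given as a 2 mg·mL-1 suspension in 5% DMSO/0.5% hydroxypropyl methylcellulose. Treatment started day 10 pi (acute phase) or day 75 pi (chronic phase). Deaths and body-mass loss were monitored during and after treatment.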

Trypanosoma cruzi [9] = test: as §1, with “in esophagus” for “in adipose”, “at 20” for “at 100”; type: functional; design: scale not given: the % may be the effect or the level left; summary of the method: as §2
Mus musculus [10] = test: Hepatotoxicity in Balb/c mouse infected with Trypanosoma cruzi MHOM/Pe/2011/Arequipa DTU 5 trypamastigotes assessed as increase in ratio of serum AST to GOT level at 20 mg/kg, po once daily for 5 consecutive days starting from day 10 post infection measured on day 16 post infection by biochemical analysis relative to control; type: toxicity, organism-based; conditions: in vivo
Mus musculus [11] = test: Toxicity in Balb/c mouse assessed as reduction in body mass at 20 mg/kg, po once daily for 5 consecutive days starting from day 75 post infection relative to control; type: organism-based; design: scale not given: the % may be the effect or the level left; conditions: in vivo
Trypanosoma cruzi [12] = test: as §1, with “in bone marrow” for “in adipose”, “at 20” for “at 100”; type: functional; design: scale not given: the % may be the effect or the level left; summary of the method: as §2
Trypanosoma cruzi [13] = test: as §1, with “at 20” for “at 100”; type: functional; design: scale not given: the % may be the effect or the level left; summary of the method: as §2
Trypanosoma cruzi [14] = test: Antitrypanosomal activity against Trypanosoma cruzi MHOM/Pe/2011/Arequipa DTU 5 trypamastigotes infected in Balb/c mouse assessed as reduction in parasitaemia reactivation at 20 mg/kg, po pretreated once daily for 5 consecutive days starting from day 75 post infection followed by cyclophosphamide-induced immunosuppression on day 100 post infection every 4 days for a maximum of 3 doses measured up to 1 week post immunosuppression by Neubauer chamber method; type: functional; design: scale not given: the % may be the effect or the level left
Summary of the method: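 Female BALB/c mice (8-10 weeks, 20-25 g), groups of six, infected i.p. with 5 x 10^5 bloodstream trypomastigotes in 0.2 mL PBS; oral dosing 20 mg·kg-1 per day for 5 days in 5% DMSO/0.5% HPMC vehicle. After day 100 pi, cyclophosphamide 200 mg·kg-1 i.p. every 4 days, up to three doses. Within 1 week after the last dose, fresh-blood bloodstream trypomastigotes counted in a Neubauer chamber. Reactivation expressed relative to untreated infected controls.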

Trypanosoma cruzi [15] = test: as §1, with “in spleen” for “in adipose”, “at 20” for “at 100”; type: functional; design: scale not given: the % may be the effect or the level left
Mus musculus [16] = test: as §5, with “Hepatotoxicity” for “Nephrotoxicity”, “alkaline phosphatase” for “uric acid”, “level” for “level in serum”, “20” for “100”; type: toxicity, organism-based; conditions: in vivo
Mus musculus [17] = test: as §5, with “decrease” for “increase”, “urea” for “uric acid”, “20” for “100”, “127” for “81”; type: toxicity, organism-based; design: scale not given: the % may be the effect or the level left; conditions: in vivo
Mus musculus [18] = test: Nephrotoxicity in Balb/c mouse infected with Trypanosoma cruzi MHOM/Pe/2011/Arequipa DTU 5 trypamastigotes assessed as decrease in urea level in serum at 20 mg/kg, po once daily for 5 consecutive days starting from day 10 post infection measured on day 127 post infection by biochemical analysis relative to control; type: toxicity, organism-based; design: scale not given: the % may be the effect or the level left; conditions: in vivo
Mus musculus [19] = test: Cardiotoxicity in Balb/c mouse infected with Trypanosoma cruzi MHOM/Pe/2011/Arequipa DTU 5 trypamastigotes assessed as decrease in serum LDH level at 20 mg/kg, po once daily for 5 consecutive days starting from day 75 post infection measured on day 81 post infection by biochemical analysis relative to control; type: toxicity, organism-based; design: scale not given: the % may be the effect or the level left; conditions: in vivo; summary of the method: as §4
Trypanosoma cruzi [20] = test: as §1, with “in muscle” for “in adipose”, “at 20” for “at 100”; type: functional; design: scale not given: the % may be the effect or the level left
Trypanosoma cruzi [21] = test: as §1, with “in heart” for “in adipose”, “at 20” for “at 100”; type: functional; design: scale not given: the % may be the effect or the level left; summary of the method: as §2
Mus musculus [22] = test: as §3, with “Hepatotoxicity” for “Cardiotoxicity”, “change” for “decrease”, “alkaline phosphatase” for “serum LDH”; type: toxicity, organism-based; conditions: in vivo; summary of the method: as §4
Mus musculus [23] = test: as §5, with “decrease” for “increase”, “127” for “81”; type: toxicity, organism-based; design: scale not given: the % may be the effect or the level left; conditions: in vivo
Mus musculus [24] = test: as §5, with “Hepatotoxicity” for “Nephrotoxicity”, “alkaline phosphatase” for “uric acid”, “level” for “level in serum”; type: toxicity, organism-based; conditions: in vivo

COc1ccc(C(=O)CCN2CCN(c3ccc(Cl)cc3)CC2)cc1
Activity (Trypanosoma cruzi [1]): 89% | Activity (Trypanosoma cruzi [2]): 12% | Activity (Mus musculus [3]): <= 20% | Activity (Trypanosoma cruzi [4]): 78% | Activity (Trypanosoma cruzi [5]): 78%

COc1ccc(C(=O)CCN2CCN(c3ccc(F)cc3)CC2)cc1
Activity (Mus musculus [6]): <= 10% | Activity (Mus musculus [7]): <= 30%

O=C(Cn1ccnc1[N+](=O)[O-])NCc1ccccc1 [BENZNIDAZOLE]
Activity (Mus musculus [8]): Non-Toxic | Activity (Trypanosoma cruzi [9]): 33% | Activity (Mus musculus [10]): > 40% | Activity (Mus musculus [11]): > 10% | Activity (Trypanosoma cruzi [12]): 33% | Activity (Trypanosoma cruzi [13]): 33% | Activity (Trypanosoma cruzi [14]): 51% | Activity (Trypanosoma cruzi [15]): 33% | Activity (Mus musculus [16]): > 40% | Activity (Mus musculus [17]): <= 30% | Activity (Mus musculus [18]): <= 30% | Activity (Mus musculus [19]): <= 30% | Activity (Trypanosoma cruzi [20]): 33% | Activity (Trypanosoma cruzi [21]): 33%

COc1ccc(C(=O)CCN2CCN(c3ccc([N+](=O)[O-])cc3)CC2)cc1
Activity (Mus musculus [22]): < 10% | Activity (Mus musculus [23]): <= 30% | Activity (Mus musculus [24]): <= 10%
